Data: ChEMBL document CHEMBL4033605 (J Nat Prod, 2017)
Activity calls are given as the source filed them. The calls are words filed in the database; no cut-off is given here. Where a SMILES comes first, the peptide text is derived from it.

Tests used:
[1] = system: MCF7; assay: Cytotoxic activity against human MCF7 cells assessed as zone diffusion inhibition by measuring distance to perimeter (diffusion distance units) at 9 umol by disk diffusion soft agar colony inhibition assay (reference value: 0 unit); format: functional
[2] = Cytotoxic activity against human H125 cells assessed as zone diffusion inhibition by measuring distance to perimeter (diffusion distance units) at 9 umol by disk diffusion soft agar colony inhibition assay (reference value: 0 unit); format: functional
[3] = system: CCRF-CEM; assay: Cytotoxic activity against human CEM cells assessed as zone diffusion inhibition by measuring distance to perimeter (diffusion distance units) at 36 umol by disk diffusion soft agar colony inhibition assay (reference value: 0 unit); format: functional
[4] = system: LNCaP; assay: Cytotoxic activity against human LNCAP cells assessed as zone diffusion inhibition by measuring distance to perimeter (diffusion distance units) at 36 umol by disk diffusion soft agar colony inhibition assay (reference value: 0 unit); format: functional
[5] = system: HCT-116; assay: Cytotoxic activity against human HCT116 cells incubated for 48 hrs by MTT assay; format: functional, cell-based; settings: HCT-116, 48 h
[6] = Cytotoxic activity against human H116 cells assessed as zone diffusion inhibition by measuring distance to perimeter (diffusion distance units) at 9 umol by disk diffusion soft agar colony inhibition assay (reference value: 0 unit); format: functional
[7] = target: Dipeptidyl peptidase 4 (Homo sapiens) (UniProt P27487); assay: Inhibition of human recombinant DPP4 at 10 uM using H-Gly-Pro AMC substrate incubated for 30 mins by spectrophotometry
How it was run: (§1)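 Human recombinant DPP4 was assayed in 20 mM Tris-HCl pH 8.0 with 100 mM NaCl and 1 mM EDTA. Compound in DMSO was tested at 10 µM final, with three-fold serial dilutions down to 1.5 nM. H-Gly-Pro-AMC substrate was added as a 200 µM solution. After 30 min at 37 °C, fluorescence was read at excitation 355 and emission 455 nm. Background wells had no enzyme. All conditions were run in triplicate.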

[8] = system: OVCAR-5; assay: Cytotoxic activity against human OVCAR5 cells assessed as zone diffusion inhibition by measuring distance to perimeter (diffusion distance units) at 36 umol by disk diffusion soft agar colony inhibition assay (reference value: 0 unit); format: functional
[9] = system: LNCaP; assay: Cytotoxic activity against human LNCAP cells assessed as zone diffusion inhibition by measuring distance to perimeter (diffusion distance units) at 9 umol by disk diffusion soft agar colony inhibition assay (reference value: 0 unit); format: functional
[10] = Cytotoxic activity against human H125 cells assessed as zone diffusion inhibition by measuring distance to perimeter (diffusion distance units) at 36 umol by disk diffusion soft agar colony inhibition assay (reference value: 0 unit); format: functional
[11] = system: PANC-1; assay: Cytotoxic activity against human PANC1 cells assessed as zone diffusion inhibition by measuring distance to perimeter (diffusion distance units) at 36 umol by disk diffusion soft agar colony inhibition assay (reference value: 0 unit); format: functional
[12] = system: MCF7; assay: Cytotoxic activity against human MCF7 cells assessed as zone diffusion inhibition by measuring distance to perimeter (diffusion distance units) at 36 umol by disk diffusion soft agar colony inhibition assay (reference value: 0 unit); format: functional
[13] = Cytotoxic activity against human H116 cells assessed as zone diffusion inhibition by measuring distance to perimeter (diffusion distance units) at 36 umol by disk diffusion soft agar colony inhibition assay (reference value: 0 unit); format: functional
[14] = target: Dipeptidyl peptidase 4 (Homo sapiens) (UniProt P27487); assay: Inhibition of human recombinant DPP4 at <3.33 uM using H-Gly-Pro AMC substrate incubated for 30 mins by spectrophotometry; how it was run: as §1
[15] = system: CFU-GM; assay: Cytotoxic activity against human CFU-GM cells assessed as zone diffusion inhibition by measuring distance to perimeter (diffusion distance units) at 36 umol by disk diffusion soft agar colony inhibition assay (reference value: 0 unit); format: functional
[16] = Cytotoxic activity against human U251N cells assessed as zone diffusion inhibition by measuring distance to perimeter (diffusion distance units) at 36 umol by disk diffusion soft agar colony inhibition assay (reference value: 0 unit); format: functional
[17] = Cytotoxic activity against human U251N cells assessed as zone diffusion inhibition by measuring distance to perimeter (diffusion distance units) at 9 umol by disk diffusion soft agar colony inhibition assay (reference value: 0 unit); format: functional
[18] = system: CFU-GM; assay: Cytotoxic activity against human CFU-GM cells assessed as zone diffusion inhibition by measuring distance to perimeter (diffusion distance units) at 9 umol by disk diffusion soft agar colony inhibition assay (reference value: 0 unit); format: functional
[19] = system: CCRF-CEM; assay: Cytotoxic activity against human CEM cells assessed as zone diffusion inhibition by measuring distance to perimeter (diffusion distance units) at 9 umol by disk diffusion soft agar colony inhibition assay (reference value: 0 unit); format: functional
[20] = system: NCI-H460; assay: Cytotoxic activity against human H460 cells incubated for 48 hrs by MTT assay; format: functional, cell-based; settings: NCI-H460, 48 h

Chain of Dipeptidyl peptidase 4 (Homo sapiens) (P27487 whole entry, looked up, the tested form may be a part): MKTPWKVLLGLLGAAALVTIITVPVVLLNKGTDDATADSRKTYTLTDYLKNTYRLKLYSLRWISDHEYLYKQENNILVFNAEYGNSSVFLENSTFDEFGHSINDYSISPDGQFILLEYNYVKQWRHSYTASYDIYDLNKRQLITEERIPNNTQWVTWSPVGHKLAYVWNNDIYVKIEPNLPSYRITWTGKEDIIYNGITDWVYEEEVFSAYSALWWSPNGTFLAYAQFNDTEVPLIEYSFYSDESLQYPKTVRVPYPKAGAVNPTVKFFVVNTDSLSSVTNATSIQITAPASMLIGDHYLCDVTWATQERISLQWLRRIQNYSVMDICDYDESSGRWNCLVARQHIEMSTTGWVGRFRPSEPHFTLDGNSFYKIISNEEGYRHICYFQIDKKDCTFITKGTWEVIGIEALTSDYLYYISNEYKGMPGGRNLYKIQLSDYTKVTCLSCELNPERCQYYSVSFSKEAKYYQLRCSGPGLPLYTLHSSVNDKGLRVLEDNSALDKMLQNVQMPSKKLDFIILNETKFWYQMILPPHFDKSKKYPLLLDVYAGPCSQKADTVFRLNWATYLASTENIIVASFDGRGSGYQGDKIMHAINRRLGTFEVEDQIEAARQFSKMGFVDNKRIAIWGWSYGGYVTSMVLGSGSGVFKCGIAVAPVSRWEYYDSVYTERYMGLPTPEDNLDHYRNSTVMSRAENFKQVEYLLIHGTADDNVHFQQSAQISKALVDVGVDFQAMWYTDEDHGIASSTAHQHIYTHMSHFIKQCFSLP

| SMILES | inhibition zone (IZ) [1] [U] | inhibition zone (IZ) [2] [U] | inhibition zone (IZ) [3] [U] | inhibition zone (IZ) [4] [U] | IC50 [5] [nM] | inhibition zone (IZ) [6] [U] | inhibition [7] [%] | inhibition zone (IZ) [8] [U] | inhibition zone (IZ) [9] [U] | inhibition zone (IZ) [10] [U] | inhibition zone (IZ) [11] [U] | inhibition zone (IZ) [12] [U] | inhibition zone (IZ) [13] [U] | inhibition [14] | inhibition zone (IZ) [15] [U] | inhibition zone (IZ) [16] [U] | inhibition zone (IZ) [17] [U] | inhibition zone (IZ) [18] [U] | inhibition zone (IZ) [19] [U] | IC50 [20] [nM] |
| --- | --- | --- | --- | --- | --- | --- | --- | --- | --- | --- | --- | --- | --- | --- | --- | --- | --- | --- | --- | --- |
| CC[C@H](C)[C@@H]1NC(=O)[C@@H]2CCCN2C(=O)[C@H](Cc2ccccc2)NC(=O)[C@H](C(C)C)NC(=O)[C@H](CC(C)C)NC(=O)[C@@H]2CCCN2C(=O)[C@@H]2CCCN2C(=O)[C@H](Cc2ccccc2)NC1=O (cyclo(LVFPIFPP)) | 300 | 300 | 600 | 500 | < 10000 | 200 | 15.7 | 200 | 300 | 550 | 200 | 500 | 600 | inactive | 700 | 500 | 300 | 400 | 350 | – |
| COc1cccc2c1C(=O)c1c(O)c3c(c(O)c1C2=O)C[C@@](O)(C(=O)CO)C[C@@H]3O[C@H]1C[C@H](N)[C@H](O)[C@H](C)O1 [DOXORUBICIN] | – | – | – | – | – | – | – | – | – | – | – | – | – | – | – | – | – | – | – | 200 |
